Screens (PubChem BioAssay)
Vif inh – blocks HIV Vif function; HEK293T cells, Vif self-association by quenched fluorescence, imaging, 24 h; inhibition, % at 7.49 µM; 340,000 tested, 0.35% active; in the data active = inhibition above about 50%, passing the limit was not always enough
NR2E3 ag-1 – NR2E3 (human) agonism; 320,000 tested, 0.12% active; inhibition of corepressor binding, % at 4.78 µM; GST-NR2E3/biotin-RetCOR TR-FRET, 1536-well;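 active = percent inhibition above the cutoff of mean plus 3 SD of all tested compounds, set per screening campaign, cut at about 20% in these data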;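 also: 0% = DMSO wells and 100% = biotin wells as full block of FRET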
Target sequence (Q9Y5X4 whole entry, looked up): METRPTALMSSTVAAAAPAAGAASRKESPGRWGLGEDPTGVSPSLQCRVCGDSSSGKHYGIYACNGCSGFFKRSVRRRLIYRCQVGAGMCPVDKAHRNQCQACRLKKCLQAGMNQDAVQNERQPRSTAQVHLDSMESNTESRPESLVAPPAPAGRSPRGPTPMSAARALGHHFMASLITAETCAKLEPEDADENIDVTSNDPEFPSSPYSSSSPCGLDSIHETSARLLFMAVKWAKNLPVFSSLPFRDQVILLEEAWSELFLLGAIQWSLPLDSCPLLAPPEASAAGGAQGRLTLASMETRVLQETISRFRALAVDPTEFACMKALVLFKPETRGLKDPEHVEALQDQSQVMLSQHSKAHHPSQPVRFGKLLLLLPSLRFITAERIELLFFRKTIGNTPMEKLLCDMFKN
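Format: 1536-well format; test system: GST-NR2E3 and biotin-RetCOR proteins; read-out basis: percent inhibition of TR-FRET ratio; timing: 5 h incubation at 4 °C; detection: time-resolved FRET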
NR2E3 ag-2 – activates human NR2E3 receptor. inhibition of corepressor binding, % at 3.98 µM. 360,000 tested, 0.35% active. Q9Y5X4. CHO-S Gal4-NCOR/VP16-NR2E3 two-hybrid, luciferase. AID 602229;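 active = inhibition above the mean of all tested compounds plus 3 SD, cut at about 70% in these data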;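 also: 0% = DMSO with NR2E3 transfected cells and 100% = cells lacking NR2E3 construct; higher means lower luciferase signal from less NR2E3 corepressor binding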
core dimer inh – HCV core protein dimerization inhibition; AID 1899; TR-FRET GST/Flag-core106 dimerization, 1536-well; inhibition, % at 5 µM; 300,000 tested, 0.33% active;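 active = inhibition above the mean of all tested compounds plus 3 SD, set per screening campaign, cut at about 45% in these data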
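Assay system: tagged HCV core106 pair (GST and Flag); medium: KF-containing HEPES buffer, pH 7.45, DTT, CHAPS, BSA; also added: Eu donor and XL665 acceptor anti-tag antibodies; dosing: 5 µM single dose; timing: compound-protein-antibody incubation 4 h at 22.5 °C; signal: TR-FRET 671 and 617 nm emission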
DAGLB inhibitor – blocks human DAGLB lipase activity. 340,000 tested, 0.059% active. HEK293T DAGLB membrane lysate, EnzChek fluorogenic substrate. inhibition, % at 5.17 µM. Q8NCG7. AID 504411; in the data active = inhibition above about 34%;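 also: 0% = enzyme with vehicle and 100% = wells lacking enzyme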
MT1-MMP act inh – MT1-MMP (human) activation inhibition. HT1080 RFP-PRO-GFP cells, GFP/RFP ratio fluorescence, overnight; percent of plate control window, DMSO zero. GFP/RFP ratio change, % at 20 µM. 360,000 tested, 0.061% active. AID 651647;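 active = GFP/RFP ratio change of at least 30% with cell ATP level not reduced by more than half and red fluorescence within 50% of control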
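Assay system: HT1080 RFP-PRO-GFP cells | Dosing: 20 µM single dose, 1% DMSO | Incubation: Cells overnight before dosing, compound overnight, 37 °C, 5% CO2 | Evaluation: GFP/RFP fluorescence ratio | Control set: DMSO-only wells and HT1080 RFP-L50D-GFP cell wells as references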
Active calls of the source: *; ? = inconclusive; . = no result shown. Shown are actives, neighbours in structure and some others; about 1.1% of the full set was active somewhere.

SMILES	Vif inh	NR2E3 ag-1	NR2E3 ag-2	core dimer inh	DAGLB inhibitor	MT1-MMP act inh
CCN1CC2=C(OC(N)=C(C#N)C2c2ccccc2)/C(=C\c2ccccc2)C1 (stereo unspecified)	-2.2	-0.6	3.2	11.2	-3.5	6.2
O=[N+]([O-])c1ccc(-c2c[nH]c(=S)[nH]2)cc1	2.9	-4.6	-25.4	53.2*	6.3	2.3
O=C(COC(=O)c1c2c(nc3ccccc13)/C(=C/c1ccco1)CC2)NC1CCCC1	-1.8	.	-13.7	.	7.2	-2.2
CCC1(CC)Cc2ccccc2-c2[nH]c(=S)[nH]c(=O)c21	0.0	6.6	5.8	10.7	1.7	-0.6
Cc1c(C(=O)N2CCC(C)CC2)oc2ccc3c(c12)C(O)CC1(CCCCC1)O3 (stereo unspecified)	-10.2	-0.2	14.3	8.4	-5.9	-4.7
Cn1ccc2c(-c3cccc(C=O)c3)cc3c(c21)C1CCC3O1 (stereo unspecified)	.	.	0.3	.	.	6.9
CC1CCCCC1NC(=O)COC(=O)c1c2c(nc3ccccc13)/C(=C/c1ccco1)CC2 (stereo unspecified)	-7.9	-0.3	-6.9	97.2*	25.7	3.0
O=C(CN1CCN(C(=O)C2CCN(C(=O)/C=C/c3ccccc3)CC2)CC1)Nc1ccccc1Cl	-6.8	.	7.8	.	1.2	4.7
O=C(C[n+]1cccc2ccccc21)c1ccc(Br)cc1	93.0*	2.0	-53.5	6.2	-0.3	-36.8
NC(=O)c1ccccc1OCC(=O)NS(=O)(=O)c1ccccc1	56.1*	4.1	-3.2	-6.3	-1.5	-8.3
COc1cc(C(=O)OC2CCOC2=O)cc(Cl)c1OC (stereo unspecified)	21.4	1.8	-6.5	-7.2	-3.3	12.9
Cc1ccnc(N/C=C(\C#N)c2nc(-c3cccc(Br)c3)cs2)c1	91.1*	-1.2	-17.6	-8.0	-131.5	-238.5
N#CC(=Cc1ccccn1)c1nc(-c2ccc(Cl)cc2)cs1	102.7*	.	-46.0	.	-30.4	-77.3
C[C@@H]1CN([C@H](C)CO)S(=O)(=O)c2ccc(-c3ccc(C#N)cc3)cc2O[C@H]1CN(C)C(=O)Nc1cc(F)ccc1F	1.2	.	-20.1	.	-2.0	-1.2
O=C(COC(=O)c1cc([N+](=O)[O-])ccc1NCc1ccccc1)NC1CCCc2ccccc21 (stereo unspecified)	-0.8	-0.6	-26.0	58.5*	2.1	3.9
Cc1cccc(N2CC(C(=O)Nc3nnc(SCC(=O)Nc4nccs4)s3)CC2=O)c1 (stereo unspecified)	2.1	-1.2	-12.8	50.1*	0.8	-5.2
CC1=C(O)C(=O)C(C2=C(O)C(=O)C(C)=C(O)C2=O)=C(O)C1=O	-12.3	.	16.6	.	-5.2	1.5
COc1ccc(CC(=O)O)cc1O	-1.7	0.3	-14.0	10.6	-1.4	-1.0
CCOC(=O)c1csc(N)c1-c1ccc([N+](=O)[O-])cc1	?	2.7	-21.1	-0.7	-2.6	0.4
Cc1ccc2nc3sc(C(=O)NCc4ccco4)c(N)c3cc2c1	.	1.0	-125.1	52.9*	0.0	-7.8
O=C1/C(=C/c2cccc([N+](=O)[O-])c2)CCc2ccccc21	136.2*	1.1	-6.6	8.6	-6.9	-0.6
Cc1cccc(N=C2NC(=O)/C(=C/C=C/c3ccco3)S2)c1C	-0.5	1.5	-18.8	58.6*	18.9	-8.3
COc1ccccc1NC(=O)Cn1c(O)c(N=NC(=O)c2ccccc2O)c2ccccc21	116.5*	-2.3	4.1	1.6	8.5	12.2
CC(C)NC(=O)C(c1ccc(F)cc1)N(C(=O)CCC(=O)Nc1ccccn1)c1cccc(F)c1 (stereo unspecified)	74.3*	-0.4	-2.8	7.6	0.8	1.7
Clc1cccc(-c2ccc(C3Nc4cccc5cccc(c45)N3)o2)c1	3.4	.	-9.9	.	5.5	1.5
CCc1cccc2c(C(=O)CN3C(=O)N(C)C4(CCCCC4)C3=O)c[nH]c12	18.5	0.4	22.0	.	-8.4	0.1
O=C(c1cc(COc2ccc3ncccc3c2)on1)N1CCC(O)CC1	-5.4	1.0	-26.5	-3.0	-0.7	4.9
COc1ccc(C(C)(NC(C)=O)c2nc(-c3cccc4cccnc34)cs2)cc1 (stereo unspecified)	-4.1	.	7.7	.	.	-1.3
